Measured values of several laboratories.
Lines come from different studies, so protocols differ. pIC50: −log10 of the molar value.
Cell line: HCT-116
Read-out: cell growth or viability

Compound	technique	time	measurement	value
CC(C)c1ccc(/C=C2\N=C(SCC(=O)O)N(c3ccccc3)C2=O)cc1	MTT		IC50	44.3 µg/mL
O=C(C=Cc1cccs1)c1ccc(OCCCCOc2ccc(C(=O)C=Cc3cccs3)cc2)cc1	MTT	48 h	pIC50	3.45
Cc1cccc(NC(=O)Cn2cc(COc3ncnc4[nH]cnc34)nn2)c1	MTT		pIC50	4.26
Cc1cccc(N=C2C(=O)N(Cc3ccccc3)c3ccccc32)c1	MTT	48 h	pIC50	5.57
c1ccc(Cn2nc(-c3ncc(-c4ccccc4)s3)c3ccccc32)cc1		48 h	pIC50	4.30
Cc1cc2c(C(N)=O)nccc2n1-c1nc2c(c(NCc3ccccc3)n1)CCCN2	ATP luminescence	72 h	pIC50	5.64
O=c1cc(OCc2cc(-c3ccc(C(F)(F)F)cc3)no2)c2ccccc2o1	MTS	72 h	pIC50	< 4.00
Cc1cc(C)n(Cn2ccnc2)n1	MTT	24 h	pIC50	4.67
O=[N+]([O-])c1cc(Br)c(O)c(C=NNc2ccccc2)c1	MTT	24 h	pIC50	4.93
COc1cccc2c1C(=O)c1c(O)c3c(c(O)c1C2=O)C[C@@](O)(C(=O)CO)C[C@@H]3O[C@H]1C[C@H](N)[C@H](O)[C@H](C)O1	ATP luminescence	72 h	pIC50	6.01
O=C1Nc2ccccc2C1=Nc1ccccc1Br	MTT	48 h	pIC50	< 4.00
OCn1ccnc1	MTT	24 h	pIC50	4.97
N/C(=N\O)c1ccc(-c2cc(CNc3cccc4cccnc34)on2)cc1	MTS	72 h	pIC50	< 4.00
O=C1/C(=C/c2ccc(O)cc2O)NC(=S)N1c1ccccc1	MTT		IC50	91.3 µg/mL
O=C1Nc2ccccc2C1=Nc1ccccc1I	MTT	48 h	pIC50	4.50
Cc1c2c(nn1C)CSCc1cc(n(C)n1)CSc1cc(c3ccccc3c1)OCCCc1c(C(=O)O)n(C)c3c-2c(Cl)ccc13	CCK-8		pIC50	4.60
COc1ccc(N(Cc2csc(-c3ccc(Br)cc3)n2)C(=O)CCCCCC(=O)NO)cc1	MTT	72 h	pIC50	5.66
Cc1cc(NS(=O)(=O)c2ccc(NC(=O)/C(C#N)=C/c3cccnc3)cc2)no1	MTT	48 h	pIC50	< 3.70
CC(C)c1cccc(C(C)C)c1N=C1C(=O)N(Cc2ccccc2)c2ccccc21	MTT	48 h	pIC50	4.93
C#CCn1c(C2CC(c3ccc(F)cc3)=NN2C(C)=O)nc2ccccc21 (centres unmarked)	LDH	48 h	pIC50	5.16
O=[N+]([O-])c1cc(Br)c(O)c(C=NNc2ccc(Br)cc2)c1	MTT	24 h	pIC50	4.81
O=C1CS/C(=N\c2cc(C(F)(F)F)ccc2-c2nnc(N3C(=O)CS/C3=N\c3ccc(F)c(O)c3)s2)N1c1ccc(F)c(O)c1	MTT		pIC50	4.67

Compound	technique	time	measurement	value
FC(F)(F)c1ccc(-c2cc(COc3cc(C(F)(F)F)nc4ccccc34)on2)cc1	MTS	72 h	pIC50	< 4.00
c1ccc(-c2noc(-c3nn(Cc4ccc5ccccc5c4)c4ccccc34)n2)cc1		48 h	pIC50	3.76
O=C(CSc1nc2ccccc2s1)N/N=C/c1ccc(OCC(=O)Nc2ccc(Br)cc2)cc1	MTS	72 h	pIC50	< 4.00
O=C1CS/C(=N\c2cc(C(F)(F)F)ccc2-c2nnc(N3C(=O)CS/C3=N\c3ccc(Cl)cc3)s2)N1c1ccc(Cl)cc1	MTT		pIC50	4.34
S=C(N/N=C/c1cccc2cc3ccccc3nc12)Nc1ccccc1	MTT	48 h	pIC50	< 4.30
O=C1C(=Nc2ccc(Cl)cc2)c2ccccc2N1Cc1cccc(Cl)c1	MTT	48 h	pIC50	5.11
Cc1cc2c(C(=O)O)cccc2n1-c1nc2c(c(NCc3ccccc3)n1)CCCN2	ATP luminescence	72 h	pIC50	6.40
CC(=O)O[C@@H]1[C@@H](OC(C)=O)[C@H](OC(C)=O)CO[C@H]1n1cc(Cn2c(C(=O)/C=C/c3ccc(F)cc3)nc3ccccc32)nn1	LDH	48 h	pIC50	5.00
COc1cc([C@@H]2c3cc4c(cc3[C@@H](O[C@@H]3O[C@@H]5CO[C@@H](C)O[C@H]5[C@H](O)[C@H]3O)[C@H]3COC(=O)[C@H]23)OCO4)cc(OC)c1O	SRB	72 h	pIC50	5.62
Fc1ccc(NC(=S)N/N=C/c2cccc3cc4ccccc4nc23)cc1	MTT	48 h	pIC50	< 4.30
Fc1ccc2c(-c3nnc(Cc4ccccc4)s3)nn(Cc3ccc(Cl)cc3Cl)c2c1		48 h	pIC50	4.07
c1ccc(-c2cc(CNc3cccc4cccnc34)on2)nc1	MTS	72 h	pIC50	< 4.00
Cc1cc2c(C(N)=O)cncc2n1-c1nc2c(c(NCc3ccccc3)n1)CCCN2	ATP luminescence	72 h	pIC50	5.92
O=C1Nc2ccccc2C1=Nc1cccc(Cl)c1	MTT	48 h	pIC50	< 4.00
COc1cc([C@@H]2c3cc4c(cc3[C@@H](O[C@@H]3O[C@@H]5CO[C@@H](C)O[C@H]5[C@H](O)[C@H]3O)[C@H]3COC(=O)[C@H]23)OCO4)cc(OC)c1O	MTS	72 h	pIC50	6.23
Cc1cccc([N+](=O)[O-])c1N=C1SCC(=O)N1c1nnc(-c2ccc(C(F)(F)F)cc2N=C2SCC(=O)N2c2c(C)cccc2[N+](=O)[O-])s1	MTT		pIC50	4.21
O=[N+]([O-])c1cc(Br)c(O)c(C=NNc2ccc(Cl)cc2)c1	MTT	24 h	pIC50	4.78
CC1(P2(=O)CCCCC2)C=CCC=C1	MTT	72 h	pIC50	< 4.00
O=C1C(=Nc2ccccc2I)c2ccccc2N1Cc1ccc([N+](=O)[O-])cc1	MTT	48 h	pIC50	5.77
FC(F)(F)c1ccc(-c2noc(-c3nn(Cc4ccc(Cl)cc4Cl)c4ccccc34)n2)cc1		48 h	pIC50	3.86
Cc1cccc(N=C2C(=O)Nc3ccccc32)c1	MTT	48 h	pIC50	< 4.00
O=C(O)c1nn(Cc2ccc(Cl)cc2Cl)c2ccccc12		48 h	pIC50	3.61
